Assay results: PubChem BioAssay AID540348 (Broad Institute, 2011)
The source made the active and inactive calls.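 Rule for the calls: active = inhibitors whose fitted half-maximal dose is at most ten times the top tested dose; inconclusive = flat curve with 30 to 70% inhibition, or a poor fit; inactive = the rest.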

system: not listed separately; test: TRPM1 reporter luminescence decrease in melanoma cells – SK-MEL-5 cells, luciferase, dry powder samples, MITF project, dose response (AID 540348); settings: SK-MEL-5 TRPM1 promoter luciferase reporter, 24 h; at 35 µM (top of the series)
In short: (§1)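 Assay system: SK-MEL-5 melanoma cells with stable TRPM1 promoter–luciferase reporter; Buffer or medium: phenol red-free DMEM with 10% iFBS; Compound: dry-powder compounds tested as a dose series; Times: cell plating one day before dosing, 24 h compound exposure at 37 °C; Detection: Steady-Glo luminescence after 5 min at room temperature, 0.5 s per well.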

Which activity change, negative = inhibition does the source give for N=c1n(CCN2CCCC2)c2ccccc2n1CC(O)c1ccc(Cl)c(Cl)c1 (centres undefined) here?
Its activity change, negative = inhibition is -109% (inactive).

For CC1=NNC(=O)/C1=C\c1cn(-c2ccccc2)nc1-c1ccc(F)cc1, which activity change, negative = inhibition is on record?
Its activity change, negative = inhibition is -106% (inactive).

Which activity change, negative = inhibition does the source give for Cc1oc(-c2ccc(Cl)cc2)nc1CN1CCC(C(=O)NCCCN2CCCC(C)C2)CC1 (centres undefined) here?
Its activity change, negative = inhibition is -104% (inactive).

For CCN(CC)CCNC(=O)c1c(C)n(-c2ccccc2)c2cc(Br)c(OC)cc12, which activity change, negative = inhibition is on record?
Its activity change, negative = inhibition is -94.1% (inactive).

For CCN1CCCC1CNC(=O)c1ccc2c(c1)NC(=O)/C(=C\c1ccc(C)cc1)S2 (centres undefined), which activity change, negative = inhibition is on record?
The activity change, negative = inhibition was -106% (inactive).

With Cc1ccc(C(O)(c2ccc(C)c(C)c2)C2CN3CCC2CC3)cc1C (centres undefined) as the molecule, how does the activity change, negative = inhibition read?
The activity change, negative = inhibition was -51% (inactive).

For CC1CN(C(=O)CCC(=O)NCCCN2CCC(Cc3ccccc3)CC2)c2cc(Cl)ccc2O1 (centres undefined), which activity change, negative = inhibition is on record?
The activity change, negative = inhibition was -105% (inactive).

Which activity change, negative = inhibition does the source give for Cc1[nH]c2ccccc2c1C(=O)CCl here?
The activity change, negative = inhibition was -106% (inactive).

system: SK-MEL-5 TRPM1 promoter luciferase reporter, 24 h; test: as above; settings: not given
In short: as §1

Which AC50 does the source give for COc1ccc(S(=O)(=O)N(C(C)=O)c2ccc(OC(C)=O)c3ccccc23)cc1[N+](=O)[O-] here?
Its AC50 is 2.87 µM.

With CCN1c2ccccc2NC2N=C(OC)C(c3ccccc3)C21 (centres undefined) as the molecule, how does the AC50 read?
Its AC50 is 0.808 µM.

Which AC50 does the source give for Cc1nc2ccccc2n1/N=C/c1ccc([N+](=O)[O-])s1 here?
Its AC50 is 2.88 µM.

With O=C(Nc1ccc(N2CCN(C(=O)c3ccccc3)CC2)cc1)c1ccc([N+](=O)[O-])o1 as the molecule, how does the AC50 read?
The AC50 was 9.85 µM.

For O=C(Nc1ccc(-c2nc3ncccc3o2)cc1)c1ccc([N+](=O)[O-])o1, which AC50 is on record?
Its AC50 is 8.55 µM.

For COc1cc(/C=N/NC(N)=O)c(Br)cc1OCC(=O)Nc1ccccc1C, which AC50 is on record?
The AC50 was 17.7 µM.

With Cc1ccc(C(C)C)c(OCc2nn(CC(=O)c3ccc(Cl)cc3)c3[n+]2CCCCC3)c1 as the molecule, how does the AC50 read?
Its AC50 is 13.8 µM.

For Cc1ccc(C(=O)N/N=C/c2ccc([N+](=O)[O-])s2)cc1, which AC50 is on record?
Its AC50 is 5.75 µM.

For O=C(CNc1cccc2ccccc12)N/N=C/c1ccc([N+](=O)[O-])o1, which AC50 is on record?
Its AC50 is 2.42 µM.

With O=C(Cn1ncc(Cl)c(Cl)c1=O)N1CCc2ccccc21 as the molecule, how does the AC50 read?
The AC50 was 4.69 µM.

Which AC50 does the source give for CN(C)CCCNC(=O)/C(=C\c1ccc(-c2ccc(Br)cc2)o1)NC(=O)c1ccccc1 here?
Its AC50 is 12.2 µM.

Which AC50 does the source give for O=C(COc1ccccc1)N/N=C/c1ccc([N+](=O)[O-])o1 here?
The AC50 was 2.6 µM.

For C=CCNC1=C(Cl)C(=O)c2ccccc2C1=O, which AC50 is on record?
Its AC50 is 0.905 µM.

For CC1CCN(CC(CS(=O)(=O)c2ccc([N+](=O)[O-])cc2)N2CCC(C)CC2)CC1 (centres undefined), which AC50 is on record?
Its AC50 is 5.58 µM.

With CC1CCCCC1NC(=O)/C(C#N)=C/C=C/c1ccccc1[N+](=O)[O-] (centres undefined) as the molecule, how does the AC50 read?
Its AC50 is 7.3 µM.

For CC(C)C(CCNC1CCN(C)CC1)c1ccc(Cl)cc1 (centres undefined), which AC50 is on record?
Its AC50 is 10.6 µM.

For CCN1CCN(C2=C(NS(=O)(=O)c3ccc(Br)cc3)C(=O)c3ccccc3C2=O)CC1, which AC50 is on record?
Its AC50 is 2.09 µM.

Which AC50 does the source give for Cc1cc(C(C)(C)C)cc(C)c1Cn1c2[n+](c3ccc(C(F)(F)F)cc31)CCCCC2 here?
Its AC50 is 9.42 µM.

With COc1cc2c(cc1OC)C(c1ccccc1)N(C(=O)CCl)CC2 (centres undefined) as the molecule, how does the AC50 read?
The AC50 was 5.19 µM.

Which AC50 does the source give for O=c1c(Cl)c2oc3ccccc3nc-2c2ccccc12 here?
Its AC50 is 6.17 µM.

For CC1(C)CC(NC(=O)c2ccc(Cl)c(S(=O)(=O)N(Cc3ccccc3)c3ccccc3)c2)CC(C)(C)N1, which AC50 is on record?
Its AC50 is 6.34 µM.
